Assay results pooled from the literature.
Compare with care: the assays were run in different laboratories.
Target: Muscle, skeletal receptor tyrosine-protein kinase (MUSK, Homo sapiens, UniProt O15146)
Residues used in one study (O15146 24-869): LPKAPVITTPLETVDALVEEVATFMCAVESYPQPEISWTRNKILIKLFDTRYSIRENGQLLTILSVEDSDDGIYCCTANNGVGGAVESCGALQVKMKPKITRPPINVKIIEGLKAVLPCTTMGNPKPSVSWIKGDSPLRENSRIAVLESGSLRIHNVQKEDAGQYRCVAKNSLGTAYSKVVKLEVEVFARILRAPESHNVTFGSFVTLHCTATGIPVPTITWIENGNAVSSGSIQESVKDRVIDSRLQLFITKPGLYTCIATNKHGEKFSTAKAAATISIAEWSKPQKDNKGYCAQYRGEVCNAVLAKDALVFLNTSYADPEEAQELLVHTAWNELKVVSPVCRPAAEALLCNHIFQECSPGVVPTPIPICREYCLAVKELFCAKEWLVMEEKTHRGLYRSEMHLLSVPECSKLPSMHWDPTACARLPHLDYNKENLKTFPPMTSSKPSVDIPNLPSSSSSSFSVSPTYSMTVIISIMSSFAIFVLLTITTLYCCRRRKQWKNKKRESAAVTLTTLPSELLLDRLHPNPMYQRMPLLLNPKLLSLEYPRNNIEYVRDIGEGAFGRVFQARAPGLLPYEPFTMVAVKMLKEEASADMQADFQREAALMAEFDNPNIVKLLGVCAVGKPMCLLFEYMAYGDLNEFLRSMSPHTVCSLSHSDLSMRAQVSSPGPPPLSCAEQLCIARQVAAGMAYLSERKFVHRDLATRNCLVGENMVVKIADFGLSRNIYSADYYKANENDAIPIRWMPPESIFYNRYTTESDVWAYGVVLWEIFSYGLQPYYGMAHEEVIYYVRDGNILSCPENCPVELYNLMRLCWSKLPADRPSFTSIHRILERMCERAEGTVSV

SMILES	effect on	method	concentration	remaining binding [%]
N#Cc1ccc(Nc2ccc3[nH]c(=O)[nH]c3c2)c(Cl)c1	cell-free assay	competition with immobilised ligand	1 µM	100
COc1cnc(Nc2cccc(S(N)(=O)=O)c2)nc1N1CCN(c2ccccc2)CC1	binding	competition with immobilised ligand	1 µM	97
O=C(NCCCN1CCOCC1)c1ccc(Nc2nccc(-c3cc4ccccc4s3)n2)cc1	binding	competition with immobilised ligand	1 µM	77
O=C(Nc1c[nH]nc1C(=O)NC1CCNCC1)c1cc(F)cc(F)c1	binding	competition with immobilised ligand	1 µM	88
O=C(NCCCN1CCOCC1)c1ccc(Nc2ncc(Cl)c(-c3ccc(Cl)s3)n2)cc1	binding	competition with immobilised ligand	1 µM	54
c1cncc(-c2cccc(Nc3nccc(NC4CCCCC4)n3)c2)c1	binding	competition with immobilised ligand	10 µM	86
CN([C@@H]1CCc2c(CC(=O)O)c3cc(S(C)(=O)=O)ccc3n2C1)S(=O)(=O)c1ccc(F)cc1	cell-free assay	competition with immobilised ligand	1 µM	100
Nc1ncc2c(n1)-c1c([nH]c3ccc(C#CC4CC4)cc13)CCCC2	binding	competition with immobilised ligand	1 µM	100
C[C@@H](c1ccc(-n2cnc3c(N)ncnc32)cc1)N1CCc2nn(C)c(Cc3ccccc3)c2C1=O	binding	competition with immobilised ligand	0.1 µM	68
c1cnn2ncc(-c3ccnc(N4CCC45COC5)n3)c2c1	binding		1 µM	80
COc1ccc2c(c1)O[C@@H](c1ccc(OC)c(OC)c1)C[C@H]2NC(=O)C1(c2ccc3c(c2)OC(F)(F)O3)CC1	cell-free assay	competition with immobilised ligand	1 µM	94
O=C(c1ccc(Nc2nccc(-c3cc4ccccc4s3)n2)cc1)N1CCC(N2CCCC2)CC1	binding	competition with immobilised ligand	1 µM	72
CN(C)c1nccc(-c2cnc3ncccn23)n1	binding		1 µM	83
CC(=O)c1c(NS(C)(=O)=O)c2cc(-c3ccc(Cl)cc3)c(-c3ccc(Cl)cc3Cl)nc2n(C)c1=O	cell-free assay	competition with immobilised ligand	1 µM	99
CC1CCCN1c1nccc(-c2cnn3ncccc23)n1 (stereo not shown)	binding		1 µM	100
CNC(=O)[C@@H]1CC[C@@H](n2c(-c3ccc4cnccc4c3)nc3ccc(C(=O)NCc4cccc(C(N)=O)c4)cc32)C1	binding	competition with immobilised ligand	1 µM	90
CN(c1nccc(-c2cnn3ncccc23)n1)C1CC1	binding		1 µM	100
CCN1CCN(Cc2ccc(C(=O)Nc3ccc(C)c(Oc4ccc5c(c4)CC(=O)N5)c3)cc2C(F)(F)F)CC1	binding	competition with immobilised ligand	1 µM	100
CO[C@@H](C)c1c(Nc2ccc([C@@H](N(C)C(=O)C3CCS(=O)(=O)CC3)C(F)(F)F)cc2)cnc2cc(Cl)nn12	cell-free assay	competition with immobilised ligand	1 µM	88
N[C@H]1CCN(c2nccc(-c3cnn4ncccc34)n2)C1	binding		1 µM	100
CCC(=O)N[C@H]1CC[C@@H](C(=O)N(C)c2ccc(-c3nc4ccccc4o3)cc2)C1	cell-free assay	competition with immobilised ligand	1 µM	100
C[C@@H]1CCN(c2nccc(-c3cnn4ncccc34)n2)C1	binding		1 µM	92
